Results reported in ChEMBL document CHEMBL4261601, “Discovery and lead identification of quinazoline-based BRD4 inhibitors” (Bioorg Med Chem Lett, 2018).

Key:
MV4-11 = assay: Cytotoxicity against human MV411 cells after 72 hrs by CellTiter-Glo assay; type: functional, cell-based; conditions: MV4-11, 72 h
[1] = biological target: T1, Bromodomain-containing protein 4 (Homo sapiens, UniProt O60885); assay: Displacement of biotinylated acetylated peptide from recombinant human partial length BRD4 long isoform bromodomain 1/2 (N44 to E460 residues) expressed in Escherichia coli BL21 measured after 1 hr by Bromoscan method
Mus musculus [2] = assay: Cmax in CD-1 mouse at 10 mg/kg, po measured after 5 mins; type: ADME, organism-based; parameters: dose 10 mg/kg, route oral; conditions: in vivo
[3] = Half life in CD-1 mouse at 10 mg/kg, po; type: ADME, organism-based; conditions: in vivo
Outline: (§1)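 CD-1 mice (n = 3) received a single oral dose of 10 mg/kg. Plasma drug levels were followed over time to derive AUC0–∞, t1/2 and oral bioavailability (F%), the last relative to the iv arm.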

[4] = (§2) AUC (0 to infinity) in CD-1 mouse at 10 mg/kg, po; type: ADME, organism-based; parameters: dose 10 mg/kg, time infinity, route oral; conditions: CD-1, mouse, in vivo; outline: as §1
[5] = biological target: T2, Bromodomain-containing protein 3 (Homo sapiens, UniProt Q15059); assay: Displacement of biotinylated acetylated peptide from recombinant human partial length BRD3 bromodomain 1 (P24 to E144 residues) expressed in Escherichia coli BL21 measured after 1 hr by Bromoscan method
T2 sequence (Q15059 whole entry, the tested form may be a part): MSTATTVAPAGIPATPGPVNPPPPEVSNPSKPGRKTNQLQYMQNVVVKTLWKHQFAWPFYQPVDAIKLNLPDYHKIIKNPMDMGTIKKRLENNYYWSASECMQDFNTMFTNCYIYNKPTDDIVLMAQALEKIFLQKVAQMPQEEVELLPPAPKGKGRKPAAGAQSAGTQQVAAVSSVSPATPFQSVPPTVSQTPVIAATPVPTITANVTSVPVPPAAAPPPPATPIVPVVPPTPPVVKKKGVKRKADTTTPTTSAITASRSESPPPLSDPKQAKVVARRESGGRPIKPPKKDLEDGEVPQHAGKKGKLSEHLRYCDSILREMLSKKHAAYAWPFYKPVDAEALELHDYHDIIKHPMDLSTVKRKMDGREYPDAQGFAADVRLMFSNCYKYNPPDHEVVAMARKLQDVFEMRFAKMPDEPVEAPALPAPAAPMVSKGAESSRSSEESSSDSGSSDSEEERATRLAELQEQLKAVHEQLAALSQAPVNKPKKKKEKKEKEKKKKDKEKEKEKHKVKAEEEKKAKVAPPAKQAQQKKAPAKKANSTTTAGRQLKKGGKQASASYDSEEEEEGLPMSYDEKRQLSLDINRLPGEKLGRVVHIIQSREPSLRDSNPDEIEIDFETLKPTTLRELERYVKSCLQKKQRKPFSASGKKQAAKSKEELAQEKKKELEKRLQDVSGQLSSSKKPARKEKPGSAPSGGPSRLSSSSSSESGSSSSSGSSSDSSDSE

[6] = biological target: T2, Bromodomain-containing protein 3; assay: Displacement of biotinylated acetylated peptide from recombinant human partial length BRD3 bromodomain 1/2 (P24 to P416 residues) expressed in Escherichia coli BL21 measured after 1 hr by Bromoscan method
[7] = biological target: T3, Bromodomain-containing protein 2 (Homo sapiens, UniProt P25440); assay: Displacement of biotinylated acetylated peptide from recombinant human partial length BRD2 isoform 1 bromodomain 1 (K71 to N194 residues) expressed in Escherichia coli BL21 measured after 1 hr by Bromoscan method
T3 sequence (P25440 whole entry, the tested form may be a part, canonical isoform): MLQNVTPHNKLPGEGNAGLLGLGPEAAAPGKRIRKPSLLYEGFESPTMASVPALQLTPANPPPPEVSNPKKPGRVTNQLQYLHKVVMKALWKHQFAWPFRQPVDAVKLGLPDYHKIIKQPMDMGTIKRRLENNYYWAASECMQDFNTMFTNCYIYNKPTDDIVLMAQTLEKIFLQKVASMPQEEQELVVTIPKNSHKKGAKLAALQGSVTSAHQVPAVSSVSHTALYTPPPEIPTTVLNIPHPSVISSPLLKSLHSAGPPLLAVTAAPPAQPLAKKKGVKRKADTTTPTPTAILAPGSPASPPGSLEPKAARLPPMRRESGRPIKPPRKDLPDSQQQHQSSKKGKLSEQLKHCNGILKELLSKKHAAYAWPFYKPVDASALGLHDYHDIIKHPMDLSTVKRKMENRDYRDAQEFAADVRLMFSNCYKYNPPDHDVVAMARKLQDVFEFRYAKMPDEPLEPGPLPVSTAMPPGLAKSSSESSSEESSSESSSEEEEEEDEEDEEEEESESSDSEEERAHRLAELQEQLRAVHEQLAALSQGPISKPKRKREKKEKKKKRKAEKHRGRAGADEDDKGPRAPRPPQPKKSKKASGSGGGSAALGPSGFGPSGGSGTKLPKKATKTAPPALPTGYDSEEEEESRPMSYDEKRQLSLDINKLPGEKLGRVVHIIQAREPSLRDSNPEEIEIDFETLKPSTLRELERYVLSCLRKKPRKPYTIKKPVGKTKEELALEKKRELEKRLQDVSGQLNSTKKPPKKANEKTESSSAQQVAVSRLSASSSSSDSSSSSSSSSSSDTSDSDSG

[8] = biological target: T4, Bromodomain testis-specific protein (Homo sapiens, UniProt Q58F21); assay: Displacement of biotinylated acetylated peptide from recombinant human partial length BRDT isoform b bromodomain 1/2 (N21 to E382 residues) expressed in Escherichia coli BL21 measured after 1 hr by Bromoscan method
[9] = biological target: T1, Bromodomain-containing protein 4; assay: Displacement of biotinylated acetylated peptide from recombinant human partial length BRD4 long isoform bromodomain 2 (K333 to E460 residues) expressed in Escherichia coli BL21 measured after 1 hr by Bromoscan method
[10] = biological target: T4, Bromodomain testis-specific protein; assay: Displacement of biotinylated acetylated peptide from recombinant human partial length BRDT isoform b bromodomain 1 (N21 to E137 residues) expressed in Escherichia coli BL21 measured after 1 hr by Bromoscan method
[11] = biological target: T3, Bromodomain-containing protein 2; assay: Displacement of biotinylated acetylated peptide from recombinant human partial length BRD2 isoform 1 bromodomain 1/2 (K71 to D455 residues) expressed in Escherichia coli BL21 measured after 1 hr by Bromoscan method
[12] = biological target: T2, Bromodomain-containing protein 3; assay: Displacement of biotinylated acetylated peptide from recombinant human partial length BRD3 bromodomain 2 (G306 to P416 residues) expressed in Escherichia coli BL21 measured after 1 hr by Bromoscan method
[13] = biological target: T3, Bromodomain-containing protein 2; assay: Displacement of biotinylated acetylated peptide from recombinant human partial length BRD2 isoform 1 bromodomain 2 (E348 to D455 residues) expressed in Escherichia coli BL21 measured after 1 hr by Bromoscan method
[14] = biological target: T4, Bromodomain testis-specific protein; assay: Displacement of biotinylated acetylated peptide from recombinant human partial length BRDT isoform b bromodomain 2 (K250 to E382 residues) expressed in Escherichia coli BL21 measured after 1 hr by Bromoscan method
[15] = biological target: T1, Bromodomain-containing protein 4; assay: Displacement of biotinylated acetylated peptide from recombinant human partial length BRD4 long isoform bromodomain 1 (N44 to E168 residues) expressed in Escherichia coli BL21 measured after 1 hr by Bromoscan method
Mus musculus [16] = assay: as §2; type: ADME, organism-based; parameters: dose 10 mg/kg, time infinity, route oral; conditions: mouse, in vivo, BLD = below limit of detection; outline: as §1
Mus musculus [17] = assay: Oral bioavailability in CD-1 mouse at 10 mg/kg; type: ADME, organism-based; conditions: in vivo; outline: as §1
[18] = Half life in CD-1 mouse at 2 mg/kg, iv; type: ADME, organism-based; conditions: in vivo
Mus musculus [19] = assay: Cmax in CD-1 mouse at 2 mg/kg, iv measured after 5 mins; type: ADME, organism-based; parameters: dose 2 mg/kg, route intravenous; conditions: in vivo
[20] = AUC (0 to infinity) in CD-1 mouse at 2 mg/kg, iv; type: ADME, organism-based; parameters: dose 2 mg/kg, time infinity, route intravenous; conditions: in vivo
[21] = Volume of distribution at steady state in CD-1 mouse at 2 mg/kg, iv measured; type: ADME, organism-based; conditions: in vivo, read-out: Vdss
[22] = Plasma clearance in CD-1 mouse at 2 mg/kg, iv; type: ADME, organism-based

Kd [1] [nM] | SMILES | IC50 (MV4-11) [nM] | further results
 | CNc1nc(NCc2cccc(Cl)c2)c2cc(-c3c(C)noc3C)ccc2n1 | 3590 | 
56 | Cc1noc(C)c1-c1ccc2nc(N3CCN(CCO)CC3)nc(NCc3cccc(Cl)c3)c2c1 | 1670 | 
80 | Cc1noc(C)c1-c1ccc2nc(C(=O)NC3CCN(C)CC3)nc(NCc3cccc(Cl)c3)c2c1 | 1020 | Cmax (Mus musculus [2]): 9 ng/mL; half-life [3]: 4 h; AUC(0-inf) [4]: 54 ng·h/mL
 | Cc1noc(C)c1-c1ccc2nc(-n3cc(CCO)cn3)nc(NCc3cccc(Cl)c3)c2c1 | 3080 | 
110 | Cc1noc(C)c1-c1ccc2nc(N3CCN(CCN(C)C)CC3)nc(NCc3cc(Cl)ccn3)c2c1 | 1600 | 
3000 | Cc1noc(C)c1-c1ccc2nc(N3CCN(CCN(C)C)CC3)nc(NCCc3ccc(Cl)cc3)c2c1 | 6650 | 
120 | Cc1noc(C)c1-c1ccc2nc(-c3cnn(CCC#N)c3)nc(NCc3cccc(Cl)c3)c2c1 | 950 | 
86 | Cc1noc(C)c1-c1ccc2nc(N3CCN(CCN(C)C)CC3)nc(NC3(c4cccc(Cl)c4)CC3)c2c1 | 1600 | 
130 | Cc1noc(C)c1-c1ccc2nc(-c3cnn(CC(N)=O)c3)nc(NCc3cccc(Cl)c3)c2c1 | 660 | 
9100 | CN(C)CCN1CCN(c2nc(NCc3cccc(Cl)c3)c3cc(-c4ccnc(O)c4)ccc3n2)CC1 | 17300 | 
 | Cc1noc(C)c1-c1ccc2nc(N3CCN(CCN(C)C)CC3)nc(N3CCOCC3c3ccccc3)c2c1 (centres undefined) | 1830 | 
310 | Cc1cc(-c2ccc3nc(N4CCN(CCN(C)C)CC4)nc(NCc4cccc(Cl)c4)c3c2)cnc1O | 1130 | 
85 | Cc1noc(C)c1-c1ccc2nc(N3CCN(CCN(C)C)CC3)nc(NCc3ccccc3Cl)c2c1 | 1250 | 
1100 | Cc1oncc1-c1ccc2nc(N3CCN(CCN(C)C)CC3)nc(NCc3cccc(Cl)c3)c2c1 | 8030 | 
 | Cc1noc(C)c1-c1ccc2nc(Cl)nc(NCc3cccc(Cl)c3)c2c1 | 11300 | 
480 | Cc1noc(C)c1-c1ccc2nc(N3CCN(CCN(C)C)CC3)nc(N3CCC3c3ccccc3)c2c1 (centres undefined) | 4880 | 
44 | CN(C)CCN1CCN(c2nc(NCc3cccc(Cl)c3)c3cc(-c4ccc(=O)n(C)c4)ccc3n2)CC1 | 540 | Kd [5]: 21 nM; Kd [6]: 20 nM; Kd [7]: 33 nM; Kd [8]: 67 nM; Kd [9]: 50 nM; Kd [10]: 20 nM; Kd [11]: 27 nM; Kd [12]: 21 nM; Kd [13]: 24 nM; Kd [14]: 160 nM; Kd [15]: 18 nM; AUC (Mus musculus [16]): Bld
150 | Cc1noc(C)c1-c1ccc2nc(N3CCCN(CCN(C)C)CC3)nc(NCc3cccc(Cl)c3)c2c1 | 2100 | 
59 | Cc1noc(C)c1-c1ccc2nc(C(=O)NCc3cnn(C)c3)nc(NCc3cccc(Cl)c3)c2c1 | 1270 | 
79 | Cc1noc(C)c1-c1ccc2nc(C(=O)NC3CCOCC3)nc(NCc3cccc(Cl)c3)c2c1 | 2840 | 
270 | Cc1noc(C)c1-c1ccc2nc(N3CCN(CCN(C)C)CC3)nc(N(C)Cc3cccc(Cl)c3)c2c1 | 5500 | 
30 | Cc1noc(C)c1-c1ccc2nc(N3CCN(C(=O)CN(C)C)CC3)nc(NCc3cccc(Cl)c3)c2c1 | 1230 | 
 | Cc1noc(C)c1-c1ccc2nc(-c3ccc(CO)nc3)nc(NCc3cccc(Cl)c3)c2c1 | 2640 | 
55 | Cc1noc(C)c1-c1ccc2[nH]c(=O)cc(NCc3cccc(Cl)c3)c2c1 | 1800 | 
56 | Cc1noc(C)c1-c1ccc2nc(N3CCN(CCN(C)C)CC3)nc(NCc3cccc(Cl)c3)c2c1 | 660 | 
92 | COCCn1cc(-c2nc(NCc3cccc(Cl)c3)c3cc(-c4c(C)noc4C)ccc3n2)cn1 | 1870 | 
95 | Cc1noc(C)c1-c1ccc2nc(-c3cnn(CCO)c3)nc(NCc3cccc(Cl)c3)c2c1 | 1670 | 

Kd [1] [nM] | SMILES | IC50 (MV4-11) [nM] | further results
170 | Cc1noc(C)c1-c1ccc2nc(N3CCN(CCN(C)C)CC3)nc(NCc3cccc(F)c3)c2c1 | 1230 | 
250 | Cc1noc(C)c1-c1ccc2nc(N3CCN(CCN(C)C)CC3)nc(N3CCCC3c3ccccc3)c2c1 (centres undefined) | 2540 | 
7100 | CN(C)CCN1CCN(c2nc(NCc3cccc(Cl)c3)c3cc(-c4ccn(C)c(=O)c4)ccc3n2)CC1 | 6890 | 
71 | Cc1noc(C)c1-c1ccc2nc(N3CCN(C(=O)CO)CC3)nc(NCc3cccc(Cl)c3)c2c1 | 1330 | 
 | CNC(=O)Cn1cc(-c2nc(NCc3cccc(Cl)c3)c3cc(-c4c(C)noc4C)ccc3n2)cn1 | 1010 | 
570 | Cc1noc(C)c1-c1ccc2nc(C(=O)N3CCN(CCN(C)C)CC3)nc(NCc3cccc(Cl)c3)c2c1 | 4710 | 
1500 | Cc1n[nH]c(C)c1-c1ccc2nc(N3CCN(CCN(C)C)CC3)nc(NCc3cccc(Cl)c3)c2c1 | 2850 | 
520 | Cc1noc(C)c1-c1ccc2nc(N3CCN(CCN(C)C)CC3)nc(NCc3ccc(Cl)cc3)c2c1 | 3480 | 
56 | Cc1noc(C)c1-c1ccc2nc(-c3cnn(CCN(C)C)c3)nc(NCc3cccc(Cl)c3)c2c1 | 1330 | 
290 | Cc1noc(C)c1-c1ccc2nc(C(=O)Nc3cnn(C)c3)nc(NCc3cccc(Cl)c3)c2c1 | 3590 | 
150 | Cc1noc(C)c1-c1ccc2nc(N3CCN(CCN(C)C)CC3)nc(NCc3cccs3)c2c1 | 1620 | 
980 | Cc1noc(C)c1-c1ccc2nc(N3CCN(CCC(C)C)CC3)nc(NCc3cccc(Cl)c3)c2c1 | 6890 | 
60 | Cc1noc(C)c1-c1ccc2nc(N3CCN(CCN(C)C)CC3)nc(N3CCCCC3c3ccccc3)c2c1 (centres undefined) | 5070 | 
73 | Cc1noc(C)c1-c1ccc2nc(N3CCN(CC(=O)N(C)C)CC3)nc(NCc3cccc(Cl)c3)c2c1 | 1730 | 
97 | Cc1noc(C)c1-c1ccc2nc(N3CCN(CCCN(C)C)CC3)nc(NCc3cccc(Cl)c3)c2c1 | 2360 | 
79 | Cc1noc(C)c1-c1ccc2nc(N3CCN(CCN(C)C)CC3)nc(NCc3cncc(Cl)c3)c2c1 | 1370 | 
360 | Cc1nocc1-c1ccc2nc(N3CCN(CCN(C)C)CC3)nc(NCc3cccc(Cl)c3)c2c1 | 2970 | 
130 | Cc1noc(C)c1-c1ccc2nc(N3CCN(CCN(C)C)CC3)nc(N[C@@H](CO)c3ccccc3)c2c1 | 2100 | 
56 | Cc1noc(C)c1-c1ccc2nc(C(=O)NCc3cccnc3)nc(NCc3cccc(Cl)c3)c2c1 | 1430 | 
140 | Cc1noc(C)c1-c1ccc2nc(N3CCN(C)CC3)nc(NCc3cccc(Cl)c3)c2c1 | 1600 | 
2600 | Cc1noc(C)c1-c1ccc2nc(N3CCN(CCN(C)C)CC3)nc(Nc3ccc(Cl)cc3)c2c1 | 1510 | 
110 | Cc1noc(C)c1-c1ccc2nc(N(C)CCN(C)C)nc(NCc3cccc(Cl)c3)c2c1 | 2970 | 
620 | Cc1ccc(NC(=O)c2nc(NCc3cccc(Cl)c3)c3cc(-c4c(C)noc4C)ccc3n2)cn1 | 4520 | 
66 | Cc1noc(C)c1-c1ccc2nc(-c3cnn(CCO)c3)nc(N3CCOCC3c3ccccc3)c2c1 (centres undefined) |  | F (Mus musculus [17]): 51%; half-life [18]: 3.1 h; Cmax (Mus musculus [19]): 1690 ng/mL; AUC(0-inf) [20]: 1760 ng·h/mL; Vd [21]: 1.7 L/kg; half-life [3]: 2.1 h; AUC(0-inf) [4]: 4490 ng·h/mL; clearance [22]: 19.8 mL/min/kg
550 | CN(C)CCN1CCN(c2nc(NCc3cccc(Cl)c3)c3cc(-c4ccc(O)nc4)ccc3n2)CC1 | 6070 | 
270 | Cc1noc(C)c1-c1ccc2nc(N3CCN(CCN(C)C)CC3)nc(NC(C)c3cccc(Cl)c3)c2c1 (centres undefined) | 4350 | 
610 | Cc1noc(C)c1-c1ccc2c(NCc3cccc(Cl)c3)nc(N3CCN(CCN(C)C)CC3)nc2c1 | 1870 | 
